Experimental data published in the M2OR odorant receptor database.

molecular target: T1, OR1G1 (Homo sapiens) (UniProt P47890); conditions: stereoisomer not certain
T1 sequence (whole entry): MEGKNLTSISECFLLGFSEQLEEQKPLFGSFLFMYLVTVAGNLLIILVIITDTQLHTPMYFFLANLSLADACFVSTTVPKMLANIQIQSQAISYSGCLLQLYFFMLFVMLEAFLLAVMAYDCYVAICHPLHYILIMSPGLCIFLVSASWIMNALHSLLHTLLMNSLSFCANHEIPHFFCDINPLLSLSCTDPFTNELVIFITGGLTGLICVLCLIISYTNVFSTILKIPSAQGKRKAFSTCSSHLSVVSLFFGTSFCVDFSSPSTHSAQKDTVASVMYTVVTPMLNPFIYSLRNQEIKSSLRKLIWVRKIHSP
Summary of the method: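 Assay methods differ from source to source, frequently being transient luciferase assays in mammalian cell lines. For each receptor–molecule pair, the label responsive (active) applies when the original authors judged the measured signal statistically different from baseline, and non-responsive (inactive) applies otherwise.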

Odorant receptor agonist call, inactive:
CCC=C(C)C(O)CCCCC (centres undefined)
CC=CC(=O)C1C(C)=CCCC1(C)C (centres undefined)
CCCCCC(=O)OCC
CCCCCC(=O)OC
CCC(=O)C=CC1C(C)=CCCC1(C)C (centres undefined)
CC(=O)OCc1ccccc1
CC1CCC(C(C)C)C(=O)C1 (centres undefined)
CCCCC1CCC(=O)O1 (centres undefined)
CCCCCCC(=O)OCC
CCCCCCCC(=O)[O-].[H+]
C=CC(C)(O)CCC=C(C)CCC=C(C)C (centres undefined)
COc1ccccc1
COc1nccnc1CC(C)C
CC1CC(C)(c2ccccc2)CO1 (centres undefined)
CCOC(=O)CC1(C)OCCO1

Odorant receptor agonist call, active:
CCCCCCCCC(=O)OCC
CCCCCCCCCC(=O)OC
CCCCCCO
C=C(C)C1CC=C(C)CC1 (centres undefined)
CCCC(=O)SC
CCCCCCCC(C)O (centres undefined)
O=c1ccc2ccccc2o1
c1ccc2scnc2c1
CCCCCC=O
Cc1ccc(C(C)C)c(O)c1
CCCCCCCCC(OC(C)=O)OC(C)=O
c1cscn1
CC(C)=CCCC(C)CC=O (centres undefined)
CCCCCCCCC(=O)O
CCCCCCC(C)O (centres undefined)
CCCCCC1C(=O)CCC1CC(=O)OC (centres undefined)
CCCCCCCC(C)=O
Cc1occc(=O)c1O
CCCCCCCCCCCCO
